Experimental data as given in ChEMBL document CHEMBL4622830, “Substituted pteridinones as p90 ribosomal S6 protein kinase (RSK) inhibitors: A structure-activity study” (Bioorg Med Chem, 2020).
The source made the active and inactive calls. The calls are words filed in the database; no cut-off is given here.

Experiments:
[1] = molecular target: T1, Ribosomal protein S6 kinase alpha-3 (Homo sapiens, UniProt P51812); assay: Inhibition of full length human GST-tagged RSK2 using Ulight-rpS6 as substrate at 10 uM incubated for 1 hr in presence of ATP by TR FRET assay
T1 sequence (P51812 whole entry): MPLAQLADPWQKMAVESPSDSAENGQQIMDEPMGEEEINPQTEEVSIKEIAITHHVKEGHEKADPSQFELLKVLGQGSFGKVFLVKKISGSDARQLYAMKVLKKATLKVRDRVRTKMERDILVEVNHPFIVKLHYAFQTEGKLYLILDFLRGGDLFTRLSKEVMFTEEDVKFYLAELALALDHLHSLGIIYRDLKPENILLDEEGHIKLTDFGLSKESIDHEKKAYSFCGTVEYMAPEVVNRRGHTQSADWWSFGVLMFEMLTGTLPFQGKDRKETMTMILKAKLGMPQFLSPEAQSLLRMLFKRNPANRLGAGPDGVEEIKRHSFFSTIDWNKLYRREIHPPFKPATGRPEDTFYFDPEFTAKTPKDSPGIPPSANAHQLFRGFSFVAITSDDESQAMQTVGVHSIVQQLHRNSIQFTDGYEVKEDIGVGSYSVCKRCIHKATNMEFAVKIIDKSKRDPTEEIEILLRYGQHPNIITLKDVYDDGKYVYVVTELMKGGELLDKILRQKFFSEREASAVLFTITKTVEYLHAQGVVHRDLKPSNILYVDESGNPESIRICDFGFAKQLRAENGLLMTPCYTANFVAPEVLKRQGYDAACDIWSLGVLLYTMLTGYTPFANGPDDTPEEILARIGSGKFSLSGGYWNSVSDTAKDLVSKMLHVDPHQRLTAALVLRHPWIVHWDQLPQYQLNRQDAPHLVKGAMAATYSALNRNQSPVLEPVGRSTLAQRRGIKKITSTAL
Procedure, shortened: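 Recombinant RSK2 at 500 pM final with 250 nM ULight-rpS6 (Ser235/236) substrate and 3 μM ATP, in 50 mM HEPES pH 7.5, 10 mM MgCl2, 1 mM EGTA, 2 mM DTT, 0.01% Tween 20. DMSO ≤0.5%. Ran 1 h at room temperature, stopped with 10 mM EDTA. Eu anti-phospho antibody (2 nM) TR-FRET, 665/615 nm ratio read.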

[2] = molecular target: T1, Ribosomal protein S6 kinase alpha-3; assay: Inhibition of full length human GST-tagged RSK2 using Ulight-rpS6 as substrate incubated for 1 hr in presence of ATP by TR FRET assay
MOLM-13 [3] = assay: Antiproliferative activity against human MOLM13 assessed as reduction in cell viability at 60 uM incubated for 72 hrs by MTS assay; format: functional; conditions: MOLM-13, 72 h, read-out: GI
HEK293 = assay: Cytotoxicity in HEK293 cells assessed as reduction in cell viability; format: cell-based; conditions: human
MOLM-13 [4] = assay: Antiproliferative activity against human MOLM13 assessed as reduction in cell viability incubated for 72 hrs by CellTox green assay; format: functional, cell-based; conditions: MOLM-13, 72 h
[5] = molecular target: T1, Ribosomal protein S6 kinase alpha-3; assay: Inhibition of RSK2 (unknown origin)
[6] = molecular target: Ribosomal protein S6 kinase alpha-2 (Homo sapiens, UniProt Q15349); assay: Inhibition of RSK3 (unknown origin)
Sequence of Ribosomal protein S6 kinase alpha-2 (Q15349 whole entry): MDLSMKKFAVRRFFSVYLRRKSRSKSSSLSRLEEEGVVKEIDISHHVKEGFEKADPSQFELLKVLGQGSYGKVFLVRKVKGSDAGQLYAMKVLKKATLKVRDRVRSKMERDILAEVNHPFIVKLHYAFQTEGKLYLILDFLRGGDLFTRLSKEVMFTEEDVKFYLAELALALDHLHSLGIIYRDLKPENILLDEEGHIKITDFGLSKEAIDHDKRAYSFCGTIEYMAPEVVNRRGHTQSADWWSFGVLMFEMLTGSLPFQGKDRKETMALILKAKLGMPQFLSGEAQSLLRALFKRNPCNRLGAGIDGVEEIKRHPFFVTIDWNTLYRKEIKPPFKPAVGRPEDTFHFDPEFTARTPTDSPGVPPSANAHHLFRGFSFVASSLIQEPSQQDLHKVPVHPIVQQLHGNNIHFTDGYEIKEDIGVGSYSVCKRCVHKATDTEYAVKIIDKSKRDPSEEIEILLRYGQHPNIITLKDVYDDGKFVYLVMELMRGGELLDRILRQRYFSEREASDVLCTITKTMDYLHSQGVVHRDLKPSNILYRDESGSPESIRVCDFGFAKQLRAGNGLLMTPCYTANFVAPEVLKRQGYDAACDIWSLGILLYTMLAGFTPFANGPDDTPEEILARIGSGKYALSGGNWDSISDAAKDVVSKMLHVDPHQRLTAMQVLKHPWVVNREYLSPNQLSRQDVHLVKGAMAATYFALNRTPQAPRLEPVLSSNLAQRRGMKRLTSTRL

[7] = molecular target: Ribosomal protein S6 kinase alpha-1 (Homo sapiens, UniProt Q15418); assay: Inhibition of RSK1 (unknown origin)
Sequence of Ribosomal protein S6 kinase alpha-1 (Q15418 whole entry): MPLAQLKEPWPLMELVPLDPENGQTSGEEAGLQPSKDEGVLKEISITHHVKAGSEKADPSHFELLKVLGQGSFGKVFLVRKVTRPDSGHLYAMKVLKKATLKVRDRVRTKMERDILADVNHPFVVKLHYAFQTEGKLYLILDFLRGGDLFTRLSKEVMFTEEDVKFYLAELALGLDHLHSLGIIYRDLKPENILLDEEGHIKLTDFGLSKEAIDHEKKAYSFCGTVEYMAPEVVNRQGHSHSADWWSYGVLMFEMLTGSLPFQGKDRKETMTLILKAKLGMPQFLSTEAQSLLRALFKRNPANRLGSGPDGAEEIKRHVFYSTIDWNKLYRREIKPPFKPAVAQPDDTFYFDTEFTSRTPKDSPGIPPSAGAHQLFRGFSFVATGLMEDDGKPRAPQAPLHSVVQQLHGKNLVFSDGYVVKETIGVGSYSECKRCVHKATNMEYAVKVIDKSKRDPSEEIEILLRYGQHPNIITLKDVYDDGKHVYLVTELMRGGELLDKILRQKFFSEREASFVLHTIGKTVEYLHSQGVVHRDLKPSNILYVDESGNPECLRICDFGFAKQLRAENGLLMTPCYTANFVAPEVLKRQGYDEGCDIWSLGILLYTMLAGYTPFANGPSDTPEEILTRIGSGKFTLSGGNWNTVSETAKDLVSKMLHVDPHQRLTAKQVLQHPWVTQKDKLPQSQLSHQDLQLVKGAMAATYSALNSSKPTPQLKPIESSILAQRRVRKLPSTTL

MOLM-13 [8] = assay: Antiproliferative activity against human MOLM13 assessed as reduction in cell viability incubated for 72 hrs by CellTiter-Glo assay; format: functional, cell-based; conditions: MOLM-13, 72 h
Procedure, shortened: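 CellTiter-Glo viability in MOLM-13 cells seeded at 30,000 per well, treated across 60 µM to 247 nM at 37°C for up to 72 h. Plates equilibrated 30 min at RT, reagent added, shaken 2 min, luminescence read after 10 min. Final DMSO ≤0.5%; n = 3.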

[9] = molecular target: Bromodomain-containing protein 4 (Homo sapiens, UniProt O60885); assay: Binding affinity to BRD4 bromodomain 1 (unknown origin) by ITC assay
MOLM-13 [10] = assay: Antiproliferative activity against human MOLM13 assessed as reduction in cell viability at 0.25 to 60 uM incubated for 24 hrs by CellTox green assay; format: functional, cell-based
Procedure, shortened: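 Cytotoxicity read by CellTox Green: MOLM-13 cells, 60,000 per well, in medium with CellTox Green dye at 1:500, treated over 60 μM to 247 nM at 37°C. Fluorescence (ex 485/em 520 nm) read at 0, 24, 48 and 72 h.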

MOLM-13 [11] = assay: Antiproliferative activity against human MOLM13 assessed as reduction in cell viability at 0.25 to 60 uM incubated for 24 hrs by CellTiter-Glo assay; format: functional, cell-based
Procedure, shortened: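 MOLM-13 cells, 30,000 per well in medium, treated over 60 μM to 247 nM and held at 37°C for 24 to 72 h. Plates equilibrated 30 min at RT, CellTiter-Glo reagent added, shaken 2 min, luminescence read after 10 min at rt. n = 3.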

MOLM-13 [12] = assay: Antiproliferative activity against human MOLM13 assessed as reduction in cell viability incubated for 72 hrs by MTS assay; format: functional, cell-based; conditions: MOLM-13, 72 h
MOLM-13 [13] = assay: Antiproliferative activity against human MOLM13 assessed as reduction in cell viability at 0.25 to 60 uM incubated for 24 hrs by MTS assay; format: functional, cell-based
Procedure, shortened: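 MOLM-13 cells, 60,000 per well, given compound over 60 μM to 247 nM, incubated at 37°C for 24 to 72 h. CellTiter 96 AQueous One (MTS) reagent added for 3 h, formazan absorbance read at 490 nm. EC50 or percentage values derived.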

Row | Structure (SMILES) | inhibition [1] [%] | IC50 [2] [nM] | EC50 (MOLM-13 [4]) [nM] | EC50 (MOLM-13 [8]) [nM] | further results
1 | CC(C)CCN1c2nc(Nc3cc(F)cc(F)c3)ncc2N(C)C(=O)C1C (configuration not stated) | 71 | – | – | – | –
2 | Nc1cnc(Nc2cc(F)c(O)c(F)c2)nc1N | 38 | – | – | – | –
3 | Oc1c(F)cc(Nc2ncccn2)cc1F | 45 | – | – | – | –
4 | CC(C)CCN1c2nc(Nc3ccc(O)c(Cl)c3)ncc2N(C)C(=O)C1C (configuration not stated) | – | 71.5 | – | – | –
5 | CC(C)CCN1c2nc(Nc3ccc(O)cc3)ncc2N(C)C(=O)C1C (configuration not stated) | – | 54.8 | – | – | –
6 | COc1c(F)cc(Nc2ncc3c(n2)N(CCC(C)C)C(C)C(=O)N3C)cc1F (configuration not stated) | 43 | – | – | – | –
7 | CC1Nc2nc(Nc3cc(F)c(O)c(F)c3)ncc2NC1=O (configuration not stated) | 83 | – | – | – | –
8 | Oc1c(F)cc(-c2cnccc2-c2ccc(N3CCOCC3)cc2)cc1F | – | – | 23400 | 19100 | inhibition of growth at 60 µM (MOLM-13 [3]): 79%; Activity (HEK293): Toxic; IC50 [5]: 5 nM; IC50 [6]: 4 nM; IC50 [7]: 6 nM
9 | CC(C)CCN1c2nc(Nc3cc(Br)c(O)c(Br)c3)ncc2N(C)C(=O)C1C (configuration not stated) | 78 | – | – | – | –
10 | CC(C)CCN1c2nc(Nc3cc(F)c(O)c(F)c3)ncc2N(C)C(=O)C1C (configuration not stated) | – | – | 3410 | 1890 | Kd [9]: 3500 nM; Activity (MOLM-13 [10]): Active; Activity (MOLM-13 [11]): Active; EC50 (MOLM-13 [12]): 2800 nM; Activity (MOLM-13 [13]): Active
11 | CC(C)CCN1CC(=O)Nc2cnc(Nc3ccc(O)c(F)c3)nc21 | – | 38.3 | 4640 | 2230 | EC50 (MOLM-13 [12]): 4390 nM
12 | CC(C)CCN1CC(=O)N(C)c2cnc(Nc3cc(F)c(O)c(F)c3)nc21 | – | 17.6 | 4540 | 1670 | EC50 (MOLM-13 [12]): 2710 nM
13 | CC(C)CCN1CC(=O)N(C)c2cnc(Nc3ccc(O)c(F)c3)nc21 | – | 24.7 | – | – | –
14 | CC(C)CCN1c2nc(Nc3ccc(O)c(F)c3)ncc2N(C)C(=O)C1C (configuration not stated) | – | 25.4 | 3160 | 870 | EC50 (MOLM-13 [12]): 1690 nM
15 | Nc1nc(Nc2cc(F)c(O)c(F)c2)ncc1[N+](=O)[O-] | 72 | – | – | – | –
16 | CC(C)CCN1CC(=O)Nc2cnc(Nc3cc(F)c(O)c(F)c3)nc21 | – | 23.4 | 6850 | 6200 | EC50 (MOLM-13 [12]): 6820 nM
17 | CC(C)CCN1c2nc(Nc3ccc(CO)cc3)ncc2N(C)C(=O)C1C (configuration not stated) | – | 739 | – | – | –
18 | CC(C)CCN1c2nc(Nc3cc(F)c(O)c(F)c3)ncc2NC(=O)C1C (configuration not stated) | – | 18.2 | 18100 | 17400 | inhibition of growth at 60 µM (MOLM-13 [3]): 56%; Activity (HEK293): Toxic
19 | CC(C)CCN1c2nc(Nc3cc(Cl)c(O)c(Cl)c3)ncc2N(C)C(=O)C1C (configuration not stated) | 83 | – | – | – | –
20 | CC(C)CCN1c2nc(Nc3ccc(O)c(Br)c3)ncc2N(C)C(=O)C1C (configuration not stated) | – | 141 | – | – | –
21 | CN1CCN(c2ccc(-c3ccncc3-c3cc(F)c(O)c(F)c3)cc2)CC1 | – | – | 22000 | 9710 | inhibition of growth at 60 µM (MOLM-13 [3]): 75%; Activity (HEK293): Toxic
